What was measured:
Type in all cases: functional
[1] = system: MOLT-4; assay: Cytotoxicity against human MOLT4 cells assessed as cell growth at 10 uM; details: read-out: Activity
Method in brief: (§1)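 NCI-60 screen: cells grown in RPMI 1640 with 5% FBS and 2 mM L-glutamine, plated at 5000–40,000 cells/well according to doubling time, and preincubated 24 h at 37 °C, 5% CO2. The single 10 µM dose (DMSO stock) was added, then incubated 48 h. Cells were TCA-fixed and stained with 0.4% SRB, read at 515 nm, and growth % calculated against time-zero and control plates.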

[2] = system: T47D; assay: Cytotoxicity against human T47D cells assessed as cell growth at 10 uM; details: read-out: Activity; method in brief: as §1
[3] = system: A498; assay: Cytotoxicity against human A498 cells assessed as cell growth at 10 uM; details: read-out: Activity
Method in brief: (§2)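 Single-dose NCI-60 screen at 10 µM. Cells were grown in RPMI 1640 with 5% FBS and 2 mM L-glutamine, then treated for 48 h at 37 °C. Protein was measured by SRB staining with absorbance at 515 nm. Percentage growth was recorded, and inhibition percentage was calculated as 100 minus growth percentage.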

[4] = system: OVCAR-3; assay: Cytotoxicity against human OVCAR-3 cells assessed as cell growth at 10 uM; details: read-out: Activity; method in brief: as §1
[5] = system: NCI-H23; assay: Cytotoxicity against human NCI-H23 cells assessed as cell growth at 10 uM; details: read-out: Activity; method in brief: as §1
[6] = system: SW-620; assay: Cytotoxicity against human SW620 cells assessed as cell growth at 10 uM; details: read-out: Activity; method in brief: as §1
[7] = system: ACHN; assay: Cytotoxicity against human ACHN cells assessed as cell growth at 10 uM; details: read-out: Activity; method in brief: as §2
[8] = system: SR; assay: Cytotoxicity against human SR cells assessed as cell growth at 10 uM; details: read-out: Activity; method in brief: as §1
[9] = system: SK-OV-3; assay: Cytotoxicity against human SKOV3 cells assessed as cell growth at 10 uM; details: read-out: Activity; method in brief: as §1
[10] = system: PC-3; assay: Cytotoxicity against human PC3 cells assessed as cell growth at 10 uM; details: read-out: Activity; method in brief: as §1
[11] = system: CAKI-1; assay: Cytotoxicity against human Caki1 cells assessed as cell growth at 10 uM; details: read-out: Activity; method in brief: as §2
[12] = system: SN12C; assay: Cytotoxicity against human SN12C cells assessed as cell growth at 10 uM; details: read-out: Activity; method in brief: as §1
[13] = system: COLO 205; assay: Cytotoxicity against human COLO205 cells assessed as cell growth at 10 uM; details: read-out: Activity; method in brief: as §2
[14] = system: MCF7; assay: Cytotoxicity against human MCF7 cells assessed as cell growth at 10 uM; details: read-out: Activity; method in brief: as §1
[15] = system: OVCAR-5; assay: Cytotoxicity against human OVCAR5 cells assessed as cell growth at 10 uM; details: read-out: Activity; method in brief: as §1
[16] = system: NCI-H226; assay: Cytotoxicity against human NCI-H226 cells assessed as cell growth at 10 uM; details: read-out: Activity; method in brief: as §1
[17] = system: OVCAR-8; assay: Cytotoxicity against human OVCAR8 cells assessed as cell growth at 10 uM; details: read-out: Activity; method in brief: as §1
[18] = system: SF-295; assay: Cytotoxicity against human SF295 cells assessed as cell growth at 10 uM; details: read-out: Activity; method in brief: as §1
[19] = system: SF-268; assay: Cytotoxicity against human SF268 cells assessed as cell growth at 10 uM; details: read-out: Activity; method in brief: as §1
[20] = system: NCI/ADR-RES; assay: Cytotoxicity against human NCI/ADR-RES cells assessed as cell growth at 10 uM; details: read-out: Activity; method in brief: as §1
[21] = system: MDA-MB-435; assay: Cytotoxicity against human MDA-MB-435 cells assessed as cell growth at 10 uM; details: read-out: Activity; method in brief: as §1
[22] = system: UACC-62; assay: Cytotoxicity against human UACC62 cells assessed as cell growth at 10 uM; details: read-out: Activity; method in brief: as §1
[23] = system: NCI-H522; assay: Cytotoxicity against human NCI-H522 cells assessed as cell growth at 10 uM; details: read-out: Activity; method in brief: as §1
[24] = Growth inhibition of human NCI60 cells at 10 uM after 48 hrs by sulforhodamine B assay relative to control; details: NCI60, 48 h, read-out: GI
Method in brief: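 Single-dose NCI screen at 10 µM across the 60-line panel, 48 h exposure at 37 °C after a 24 h preincubation. Adherent cells were fixed with cold TCA and stained with 0.4% SRB, and absorbance was read at 515 nm. Inhibition % was taken as 100 minus growth %, and the mean across all lines was reported.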

[25] = Cytotoxicity against human Hs 578T cells assessed as cell growth at 10 uM; details: read-out: Activity; method in brief: as §2
[26] = system: HOP-92; assay: Cytotoxicity against human HOP92 cells assessed as cell growth at 10 uM; details: read-out: Activity; method in brief: as §2
[27] = system: Malme-3M; assay: Cytotoxicity against human MALME-3M cells assessed as cell growth at 10 uM; details: read-out: Activity; method in brief: as §1
[28] = system: TK-10; assay: Cytotoxicity against human TK10 cells assessed as cell growth at 10 uM; details: read-out: Activity; method in brief: as §1
[29] = system: UACC-257; assay: Cytotoxicity against human UACC257 cells assessed as cell growth at 10 uM; details: read-out: Activity; method in brief: as §1
[30] = system: K562; assay: Cytotoxicity against human K562 cells assessed as cell growth at 10 uM; details: read-out: Activity; method in brief: as §2

Cc1cc(O)cc(-c2nn(CC#N)cc2-c2ccnc(-c3ccc(C#N)cc3)c2)c1
growth at 10 µM [1]: 54.6%
growth at 10 µM [2]: 29.2%
growth at 10 µM [3]: 103%
growth at 10 µM [4]: 110%
growth at 10 µM [5]: 72.7%
growth at 10 µM [6]: 119%
growth at 10 µM [7]: 65.2%
growth at 10 µM [8]: 88.5%
growth at 10 µM [9]: 88.5%
growth at 10 µM [10]: 95.5%
growth at 10 µM [11]: 84.3%
growth at 10 µM [12]: 73.5%
growth at 10 µM [13]: 66.1%
growth at 10 µM [14]: 34.4%
growth at 10 µM [15]: 107%
growth at 10 µM [16]: 79.8%
growth at 10 µM [17]: 72.9%
growth at 10 µM [18]: 91.3%
growth at 10 µM [19]: 102%
growth at 10 µM [20]: 77.7%
growth at 10 µM [21]: 88.3%
growth at 10 µM [22]: 62.3%
growth at 10 µM [23]: 60.7%
inhibition of growth at 10 µM [24]: 20.8%
growth at 10 µM [25]: 103%
growth at 10 µM [26]: 72.3%
growth at 10 µM [27]: 125%
growth at 10 µM [28]: 78.4%
growth at 10 µM [29]: 94.2%
growth at 10 µM [30]: 70%

— ChEMBL document CHEMBL1165950, “Design and synthesis of new potent anticancer pyrazoles with high FLT3 kinase inhibitory selectivity” (Bioorg Med Chem, 2010)
